The source made the active and inactive calls. The calls are words filed in the database; no cut-off is given here.
Key:
NCI-H460 = assay: Antiproliferative activity against human NCI-H460 cells measured after 48 hrs by SRB assay; type: functional
How it was run: (§1)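 Cells seeded and cultured overnight, then exposed to a gradient of compound concentrations for 48 h in medium with 5% FBS. A time-zero plate was fixed with 10% TCA at drug addition. After treatment, cells were fixed with 10% TCA and stained with 0.4% SRB in 1% acetic acid. Bound dye was dissolved in 10 mM trizma base, absorbance read at 515 nm, and GI50 derived. Each experiment was run at least three times.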

[1] = molecular target: Heat shock protein HSP 90-alpha (Homo sapiens, UniProt P07900); assay: Inhibition of recombinant human full-length C-terminal Hsi-tagged HSP90alpha (1 to 732 residues) expressed in Escherichia coli measured after 2 to 3 hrs by FITC-labeled geldanamycin probe based fluorescence polarization assay
A549 [2] = assay: Antiproliferative activity against human A549 cells measured after 48 hrs by SRB assay; type: functional
How it was run: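 Cells seeded and cultured overnight, then exposed to a gradient of compound concentrations for 48 h in medium with 5% FBS. A time-zero plate was fixed with 10% TCA at drug addition. After treatment, cells were fixed with 10% TCA and stained with 0.4% SRB in 1% acetic acid. Each experiment was run at least three times.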

NCI-H1975 [3] = assay: Antiproliferative activity against human NCI-H1975 cells measured after 48 hrs by SRB assay; type: functional; how it was run: as §1
HCT-116 [4] = assay: Antiproliferative activity against human HCT-116 cells measured after 48 hrs by SRB assay; type: functional; how it was run: as §1
A549 [5] = assay: Inhibition of HSP90 in human A549 cells assessed as down regulation of EGFR expression at 0.075 to 1.25 uM after 24 hrs by Western blot analysis; type: cell-based; settings: dose 0.075-1.25 µM
NCI-H1975 [6] = assay: Cell cycle arrest in human NCI-H1975 cells assessed as accumulation at sub-G1 phase at 0.075 to 1.25 uM measured after 48 hrs by propidium iodide staining based flow cytometry; type: functional; settings: dose 0.075-1.25 µM
How it was run: (§2)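 Cells in RPMI 1640 with 10% FBS, 37 °C, 5% CO2; 2.5×10^5/well, treated with DMSO or compound. Washed in PBS, fixed overnight in ice-cold 70% EtOH at -20 °C, stained in PBS with propidium iodide 80 µg/ml, Triton X-100 0.1% and RNase A 100 µg/ml. DNA content measured by FACScan; sub-G1 fraction quantified; means ± S.D., ≥3 independent experiments.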

NCI-H1975 [7] = assay: Induction of apoptosis in human NCI-H1975 cells assessed as increase in activated gamma H2AX expression after 48 hrs by Western blot analysis; type: functional, cell-based
How it was run: (§3)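 Cells grown in RPMI 1640 with 10% FBS were left to attach overnight, then exposed to compound at stated concentrations for 48 h. Lysates were immunoblotted for cleaved PARP, γH2AX and cleaved caspase-3, -8 and -9. Each experiment was done at least three times.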

NCI-H1975 [8] = assay: Induction of apoptosis in human NCI-H1975 cells assessed as increase in cleaved caspase 3 expression after 48 hrs by Western blot analysis; type: functional, cell-based; how it was run: as §3
NCI-H1975 [9] = assay: Inhibition of HSP90 in human NCI-H1975 cells assessed as down regulation of AKT expression at 0.075 to 1.25 uM after 24 hrs by Western blot analysis; type: cell-based; settings: dose 0.075-1.25 µM
NCI-H1975 [10] = assay: Induction of apoptosis in human NCI-H1975 cells assessed as increase in cleaved PARP expression after 48 hrs by Western blot analysis; type: functional, cell-based; how it was run: as §3
HCT-116 [11] = assay: Inhibition of colony formation in human HCT-116 cells at 0.009 to 0.018 uM measured after 24 hrs by crystal violet staining based assay; type: functional, cell-based; settings: dose 0.009-0.018 µM
How it was run: (§4)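 Cells at 5×10^3/well, exposed to DMSO or compound for 24 h. Drug was washed out, and cells were trypsinized, replated and grown for 10 days. Colonies were fixed and stained with crystal violet (0.5% in 70% EtOH) and counted as % of control. Repeated at least twice.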

A549 [12] = assay: Induction of apoptosis in human A549 cells assessed as increase in cleaved PARP expression after 48 hrs by Western blot analysis; type: functional, cell-based; how it was run: as §3
A549 [13] = assay: Inhibition of HSP90 in human A549 cells assessed as down regulation of AKT expression at 0.075 to 1.25 uM after 24 hrs by Western blot analysis; type: cell-based; settings: dose 0.075-1.25 µM
A549 [14] = assay: Induction of apoptosis in human A549 cells assessed as increase in activated gamma H2AX expression after 48 hrs by Western blot analysis; type: functional, cell-based; how it was run: as §3
A549 [15] = assay: Inhibition of HSP90 in human A549 cells assessed as upregulation of HSP70 expression at 0.075 to 1.25 uM after 24 hrs by Western blot analysis; type: cell-based; settings: dose 0.075-1.25 µM
NCI-H1975 [16] = assay: Induction of apoptosis in human NCI-H1975 cells assessed as increase in cleaved caspase 8 expression after 48 hrs by Western blot analysis; type: functional, cell-based; how it was run: as §3
A549 [17] = assay: Induction of apoptosis in human A549 cells assessed as increase in cleaved caspase 9 expression after 48 hrs by Western blot analysis; type: functional, cell-based; how it was run: as §3
NCI-H1975 [18] = assay: Induction of apoptosis in human NCI-H1975 cells assessed as increase in cleaved caspase 9 expression after 48 hrs by Western blot analysis; type: functional, cell-based; how it was run: as §3
A549 [19] = assay: Inhibition of colony formation in human A549 cells at 0.009 to 0.018 uM measured after 24 hrs by crystal violet staining based assay; type: functional, cell-based; settings: dose 0.009-0.018 µM; how it was run: as §4
A549 [20] = assay: Induction of apoptosis in human A549 cells assessed as increase in cleaved caspase 3 expression after 48 hrs by Western blot analysis; type: functional, cell-based; how it was run: as §3
A549 [21] = assay: Induction of apoptosis in human A549 cells assessed as increase in cleaved caspase 8 expression after 48 hrs by Western blot analysis; type: functional, cell-based; how it was run: as §3
A549 [22] = assay: Cell cycle arrest in human A549 cells assessed as accumulation at sub-G1 phase at 0.15 to 2.5 uM measured after 48 hrs by propidium iodide staining based flow cytometry; type: functional; settings: dose 0.15-2.5 µM; how it was run: as §2
NCI-H1975 [23] = assay: Inhibition of HSP90 in human NCI-H1975 cells assessed as down regulation of EGFR expression at 0.075 to 1.25 uM after 24 hrs by Western blot analysis; type: cell-based; settings: dose 0.075-1.25 µM
NCI-H1975 [24] = assay: Inhibition of HSP90 in human NCI-H1975 cells assessed as upregulation of HSP70 expression at 0.075 to 1.25 uM after 24 hrs by Western blot analysis; type: cell-based; settings: dose 0.075-1.25 µM
HCT-116 [25] = assay: Potency index, ratio of BIIB021 IC50 to test compound IC50 for human HCT-116 cells; type: functional
NCI-H1975 [26] = assay: Inhibition of colony formation in human NCI-H1975 cells at 0.009 to 0.018 uM measured after 24 hrs by crystal violet staining based assay; type: functional, cell-based; settings: dose 0.009-0.018 µM; how it was run: as §4

SMILES: CCCN(C(=O)c1cc(C(C)C)c(O)cc1O)c1ccc(Cn2c(=O)c(F)cn(C3CCCO3)c2=O)cc1 (stereo not drawn)
- GI50 (NCI-H460): 520 nM
- IC50 [1]: 48.2 nM
- GI50 (A549 [2]): 650 nM
- GI50 (NCI-H1975 [3]): 340 nM
- GI50 (HCT-116 [4]): 960 nM

SMILES: O=c1[nH]cc(F)c(=O)[nH]1 [FLUOROURACIL]
- GI50 (A549 [2]): 19800 nM
- GI50 (HCT-116 [4]): > 10000 nM

SMILES: C#CCN(C(=O)c1cc(C(C)C)c(O)cc1O)c1ccc(Cn2c(=O)[nH]cc(F)c2=O)cc1
- GI50 (NCI-H460): 70 nM
- IC50 [1]: 54.4 nM
- GI50 (A549 [2]): 30 nM
- GI50 (NCI-H1975 [3]): 20 nM
- GI50 (HCT-116 [4]): 40 nM

SMILES: CC(C)c1cc(C(=O)N(C)c2ccc(Cn3c(=O)c(F)cn(C4CCCO4)c3=O)cc2)c(O)cc1O (stereo not drawn)
- GI50 (NCI-H460): 70 nM
- IC50 [1]: 40.9 nM
- GI50 (A549 [2]): 90 nM
- GI50 (NCI-H1975 [3]): 60 nM
- GI50 (HCT-116 [4]): 120 nM

SMILES: CC(C)c1cc(C(=O)N(Cc2ccc(Cl)cc2)c2ccc(Cn3c(=O)c(F)cn(C4CCCO4)c3=O)cc2)c(O)cc1O (stereo not drawn)
- GI50 (NCI-H460): 460 nM
- IC50 [1]: 54.7 nM
- GI50 (A549 [2]): 560 nM
- GI50 (NCI-H1975 [3]): 160 nM
- GI50 (HCT-116 [4]): 700 nM

SMILES: COc1c(C)cnc(Cn2cnc3c(Cl)nc(N)nc32)c1C [BIIB021]
- GI50 (NCI-H460): 210 nM
- GI50 (NCI-H1975 [3]): 200 nM
- GI50 (HCT-116 [4]): 150 nM

SMILES: CC(C)c1cc(C(=O)N(Cc2ccccc2)c2ccc(Cn3c(=O)c(F)cn(C4CCCO4)c3=O)cc2)c(O)cc1O (stereo not drawn)
- GI50 (NCI-H460): 400 nM
- IC50 [1]: 45.3 nM
- GI50 (A549 [2]): 800 nM
- GI50 (NCI-H1975 [3]): 160 nM
- GI50 (HCT-116 [4]): 780 nM

SMILES: CC(C)c1cc(-c2n[nH]c(=O)n2-c2ccc3c(ccn3C)c2)c(O)cc1O [GANETESPIB]
- GI50 (HCT-116 [4]): 150 nM

SMILES: COc1ccc(CN(C(=O)c2cc(C(C)C)c(O)cc2O)c2ccc(Cn3c(=O)c(F)cn(C4CCCO4)c3=O)cc2)cc1 (stereo not drawn)
- GI50 (NCI-H460): 390 nM
- IC50 [1]: 58.8 nM
- GI50 (A549 [2]): 920 nM
- GI50 (NCI-H1975 [3]): 230 nM
- GI50 (HCT-116 [4]): 720 nM

SMILES: CC(C)c1cc(C(=O)N(Cc2ccc(C#N)cc2)c2ccc(Cn3c(=O)c(F)cn(C4CCCO4)c3=O)cc2)c(O)cc1O (stereo not drawn)
- GI50 (NCI-H460): 200 nM
- IC50 [1]: 45.3 nM
- GI50 (A549 [2]): 350 nM
- GI50 (NCI-H1975 [3]): 130 nM
- GI50 (HCT-116 [4]): 410 nM

SMILES: CCN(C(=O)c1cc(C(C)C)c(O)cc1O)c1ccc(Cn2c(=O)[nH]cc(F)c2=O)cc1
- GI50 (NCI-H460): 30 nM
- IC50 [1]: 44.9 nM
- GI50 (A549 [2]): 40 nM
- GI50 (NCI-H1975 [3]): 30 nM
- GI50 (HCT-116 [4]): 30 nM

SMILES: O=c1[nH]c(=O)n(C2CCCO2)cc1F (stereo not drawn) [TEGAFUR]
- GI50 (A549 [2]): > 50000 nM
- GI50 (HCT-116 [4]): > 10000 nM

SMILES: CC(C)c1cc(C(=O)Nc2ccc(Cn3c(=O)c(F)cn(C4CCCO4)c3=O)cc2)c(O)cc1O (stereo not drawn)
- GI50 (NCI-H460): > 10000 nM
- IC50 [1]: > 1000 nM
- GI50 (A549 [2]): > 10000 nM
- GI50 (NCI-H1975 [3]): > 10000 nM
- GI50 (HCT-116 [4]): > 10000 nM

SMILES: C=CCN(C(=O)c1cc(C(C)C)c(O)cc1O)c1ccc(Cn2c(=O)[nH]cc(F)c2=O)cc1
- GI50 (NCI-H460): 70 nM
- IC50 [1]: 48 nM
- GI50 (A549 [2]): 100 nM
- GI50 (NCI-H1975 [3]): 50 nM
- GI50 (HCT-116 [4]): 80 nM

SMILES: CCN(C(=O)c1cc(C(C)C)c(O)cc1O)c1ccc(Cn2c(=O)c(F)cn(C3CCCO3)c2=O)cc1 (stereo not drawn)
- inhibition (A549 [5]): Active
- GI50 (NCI-H460): 60 nM
- Activity (NCI-H1975 [6]): Active
- IC50 [1]: 27.8 nM
- Activity (NCI-H1975 [7]): Dose-dependent effect
- Activity (NCI-H1975 [8]): Dose-dependent effect
- inhibition (NCI-H1975 [9]): Active
- GI50 (A549 [2]): 70 nM
- Activity (NCI-H1975 [10]): Dose-dependent effect
- inhibition (HCT-116 [11]): Active
- GI50 (NCI-H1975 [3]): 40 nM
- Activity (A549 [12]): Dose-dependent effect
- inhibition (A549 [13]): Active
- Activity (A549 [14]): Dose-dependent effect
- inhibition (A549 [15]): Active
- Activity (NCI-H1975 [16]): Dose-dependent effect
- Activity (A549 [17]): Dose-dependent effect
- Activity (NCI-H1975 [18]): Dose-dependent effect
- inhibition (A549 [19]): Active
- Activity (A549 [20]): Dose-dependent effect
- Activity (A549 [21]): Dose-dependent effect
- Activity (A549 [22]): Active
- inhibition (NCI-H1975 [23]): Active
- inhibition (NCI-H1975 [24]): Active
- Ratio IC50 (HCT-116 [25]): 15
- GI50 (HCT-116 [4]): 10 nM
- inhibition (NCI-H1975 [26]): Active

SMILES: CCNC(=O)c1noc(-c2cc(C(C)C)c(O)cc2O)c1-c1ccc(CN2CCOCC2)cc1 [LUMINESPIB]
- GI50 (NCI-H460): 30 nM
- GI50 (A549 [2]): 10 nM
- GI50 (NCI-H1975 [3]): 20 nM
